The source of these data is ChEMBL document CHEMBL1132613 (J Med Chem, 1999).

Experiment [1] deals with Rattus norvegicus. The experiment in a line: Percentage of animals emitting >80% of lever presses in LSD trained rats at a compound dose of 12.6 uM/Kg. In kind it is functional. In outline: (§1)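 Male Sprague–Dawley rats (200–220 g) in a two-lever, FR50 food-reinforced task. Rats were trained to discriminate saline from LSD tartrate (0.08 mg/kg), DOI HCl (0.4 mg/kg) or LY293284 (0.025 mg/kg) in 15-min sessions. %SDL is the share of rats making over 80% of presses on the drug lever. %D is the share failing to make 50 presses within 15 min. ED50 by Litchfield–Wilcoxon log-probit.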

Experiment [2] concerns Rattus norvegicus. The experiment in a line: Percentage of animals failing to emit 50 lever presses within 15 min in LSD trained rats at a compound dose of 2.0 mg/kg. It is filed as functional. In outline: as §1
The test system of experiment [3] is Rattus norvegicus. Nature of the experiment: Percentage of animals failing to emit 50 lever presses within 15 min in DOI trained rats at a compound dose of 2 mg/kg. In kind it is functional. In outline:
as §1

For experiment [4], the system named is Rattus norvegicus. The experiment in a line: Percentage of animals emitting >80% of lever presses in […] trained rats at a compound dose of 12.6 uM/Kg. It is filed as functional. In outline: as §1
In experiment [5] the test system is Rattus norvegicus. The experiment in a line: Percentage of animals emitting >80% of lever presses in […] trained rats at a compound dose of 6.32 uM/Kg. It is filed as functional. The procedure, abridged: as §1
The subject of experiment [6] is Rattus norvegicus. Nature of the experiment: Percentage of animals emitting >80% of lever presses in DOI trained rats at a compound dose of 25.3 uM/Kg. It is filed as functional. In outline:
as §1

The subject of experiment [7] is Rattus norvegicus. The experiment in a line: Percentage of animals failing to emit 50 lever presses within 15 min in […] trained rats at a compound dose of 16 mg/kg. It is filed as functional. The procedure, abridged:
(§2)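 Two-lever drug discrimination in male Sprague–Dawley rats (200–220 g at start), trained against saline on LSD tartrate (0.08 mg/kg), DOI HCl (0.4 mg/kg) or LY293284 (0.025 mg/kg). FR50 food-pellet reinforcement, levers counterbalanced, 15-min sessions at 22–24 °C. %D is the share of tested rats not completing 50 lever presses within 15 min.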

The test system of experiment [8] is Rattus norvegicus. Nature of the experiment: Percentage of animals failing to emit 50 lever presses within 15 min in DOI trained rats at a compound dose of 16 mg/kg. In kind it is functional. In outline: as §1
Experiment [9] has as its system Rattus norvegicus. Nature of the experiment: Percentage of animals failing to emit 50 lever presses within 15 min in DOI trained rats at a compound dose of 4 mg/kg. It is filed as functional. The procedure, abridged:
as §1

For experiment [10], the system named is Rattus norvegicus. The experiment in a line: Percentage of animals failing to emit 50 lever presses within 15 min in LSD trained rats at a compound dose of 16 mg/kg. In kind it is functional. In outline: as §1
Experiment [11] relates to Rattus norvegicus. Nature of the experiment: Percentage of animals emitting >80% of lever presses in LSD trained rats at a compound dose of 6.32 uM/Kg. In kind it is functional. The procedure, abridged: as §1
Experiment [12] deals with Rattus norvegicus. The experiment in a line: Percentage of animals failing to emit 50 lever presses within 15 min in […] trained rats at a compound dose of 2 mg/kg. It is filed as functional. In outline: as §2
Experiment [13] has as its system Rattus norvegicus. The experiment in a line: Percentage of animals failing to emit 50 lever presses within 15 min in LSD trained rats at a compound dose of 0.5 mg/kg. In kind it is functional. The procedure, abridged: as §1
Experiment [14] has as its target T1, 5-hydroxytryptamine receptor 2C (Homo sapiens, UniProt P28335).
T1 sequence (P28335 whole entry): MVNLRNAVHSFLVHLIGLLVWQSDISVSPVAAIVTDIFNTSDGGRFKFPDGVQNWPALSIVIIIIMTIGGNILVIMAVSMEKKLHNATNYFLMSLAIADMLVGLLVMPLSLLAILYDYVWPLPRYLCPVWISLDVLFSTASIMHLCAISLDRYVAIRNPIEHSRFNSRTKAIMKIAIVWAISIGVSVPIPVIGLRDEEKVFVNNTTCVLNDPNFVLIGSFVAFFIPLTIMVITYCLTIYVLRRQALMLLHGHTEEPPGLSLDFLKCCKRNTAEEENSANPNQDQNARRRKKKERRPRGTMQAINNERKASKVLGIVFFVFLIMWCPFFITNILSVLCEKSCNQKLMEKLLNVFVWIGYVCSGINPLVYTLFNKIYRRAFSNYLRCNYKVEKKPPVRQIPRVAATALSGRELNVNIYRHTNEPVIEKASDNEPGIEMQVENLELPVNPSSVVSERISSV
Nature of the experiment: Compound was tested for the displacement of [125I]DOI from cloned human 5-hydroxytryptamine 2C receptor. In outline: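 Membranes from AV12 hamster fibroblasts stably expressing human 5-HT2A or 5-HT2C. [125I]DOI was about 0.07–0.15 nM final. Buffer was 50 mM Tris-HCl pH 7.4 with 10 μM pargyline, 9.75 mM MgCl2, 0.5 mM Na2-EDTA and 0.1% Na ascorbate. Incubation was 30 min at 37 °C with about 40 μg protein (2A) or 30 μg (2C). Nonspecific binding used 1 μM ketanserin (2A) or 10 μM mianserin (2C). Read by gamma counting; sigmoid nonlinear regression.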
(Displacement assays read how much labelled ligand stays bound in the presence of the test substance.)

The test system of experiment [15] is Rattus norvegicus. The experiment in a line: Percentage of animals emitting >80% of lever presses in DOI trained rats at a compound dose of 12.6 uM/Kg. It is filed as functional. In outline:
as §1

Experiment [16] deals with Rattus norvegicus. The experiment in a line: Percentage of animals failing to emit 50 lever presses within 15 min in […] trained rats at a compound dose of 4 mg/kg. It is filed as functional. The procedure, abridged: as §2
In experiment [17] the test system is Rattus norvegicus. The experiment in a line: Percentage of animals emitting >80% of lever presses in […] trained rats at a compound dose of 50.6 uM/Kg. It is filed as functional. The procedure, abridged:
as §1

Experiment [18] relates to Rattus norvegicus. The experiment in a line: Percentage of animals failing to emit 50 lever presses within 15 min in LSD trained rats at a compound dose of 4.0 mg/kg. In kind it is functional. In outline: as §2
Experiment [19] has as its target T2, 5-hydroxytryptamine receptor 1A (Rattus norvegicus, UniProt P19327).
T2 sequence (P19327 whole entry): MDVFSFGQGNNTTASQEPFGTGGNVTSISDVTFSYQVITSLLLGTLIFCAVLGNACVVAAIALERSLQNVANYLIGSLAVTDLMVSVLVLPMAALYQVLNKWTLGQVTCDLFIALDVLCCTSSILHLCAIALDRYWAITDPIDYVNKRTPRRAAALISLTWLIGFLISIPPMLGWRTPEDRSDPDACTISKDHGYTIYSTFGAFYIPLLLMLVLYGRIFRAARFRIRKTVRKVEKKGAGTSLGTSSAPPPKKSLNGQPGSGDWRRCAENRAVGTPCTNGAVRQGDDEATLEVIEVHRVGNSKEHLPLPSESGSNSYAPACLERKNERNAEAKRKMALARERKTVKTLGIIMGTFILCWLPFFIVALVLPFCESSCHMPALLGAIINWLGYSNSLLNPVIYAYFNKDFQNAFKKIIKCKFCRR
The experiment in a line: Compound was tested for the displacement of [3H]-8-OH- DPAT from rat brain 5-hydroxytryptamine 1A receptor. The procedure, abridged: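 Pooled rat hippocampal membranes were preincubated at 37 °C. Buffer was 50 mM Tris HCl pH 7.4 with 0.5 mM Na2EDTA, 10 mM MgCl2, 0.1% Na ascorbate and pargyline. 200–400 μg protein was incubated with [3H]-8-OH-DPAT for 15 min at 37 °C, then GF/C filtered and scintillation counted. Nonspecific binding was defined with 10 μM 5-HT. Triplicate tubes.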

Experiment [20] deals with Rattus norvegicus. The experiment in a line: Percentage of animals failing to emit 50 lever presses within 15 min in LSD trained rats at a compound dose of 8.0 mg/kg. In kind it is functional. In outline:
as §2

The subject of experiment [21] is Rattus norvegicus. Nature of the experiment: Percentage of animals failing to emit 50 lever presses within 15 min in DOI trained rats at a compound dose of 8 mg/kg. In kind it is functional. In outline: as §1
Experiment [22] concerns Rattus norvegicus. Nature of the experiment: Percentage of animals emitting >80% of lever presses in LSD trained rats at a compound dose of 50.6 uM/Kg. It is filed as functional. The procedure, abridged:
as §1

As a reminder, the Ki is a dissociation constant, usually derived from enzyme kinetics or from competition with a known ligand. Read a low Ki as higher affinity. As to `CN(C)CCc1c[nH]c2sccc12`, the SDL came out at 16.7% in the experiment on Rattus norvegicus [1]; 67% with Rattus norvegicus [4]; 10% in the experiment on Rattus norvegicus [5]; 0% with Rattus norvegicus [6]; 9% in the experiment with Rattus norvegicus [11]; 0% in the experiment with Rattus norvegicus [15]. For the same compound, the SDL in the experiment with Rattus norvegicus [17] is reported as 83%; with Rattus norvegicus [22], 16.7%. The D with Rattus norvegicus [2] was found to be 0%; with Rattus norvegicus [3] it was 0%; with Rattus norvegicus [7], 0%; with Rattus norvegicus [8] it was 50%; in the experiment on Rattus norvegicus [9] it was 0%; with Rattus norvegicus [10], 50%. The D in the experiment with Rattus norvegicus [12] is given as 0%; in the experiment with Rattus norvegicus [13], 22%; in the experiment with Rattus norvegicus [16], 0%; with Rattus norvegicus [18], 0%; in the experiment on Rattus norvegicus [20], 0%; in the experiment on Rattus norvegicus [21] it was 12.5%. The Ki in experiment [14] worked out at 102 nM; in [19], 184 nM.
